Experimental findings from ChEMBL document CHEMBL3734686, “Synthesis, Photophysical Properties, and Biological Evaluation of trans-Bisthioglycosylated Tetrakis(fluorophenyl)chlorin for Photodynamic Therapy” (J Med Chem, 2015) are described below.

In data set [1] the test system is Urinary bladder. Kind of data set: Drug uptake in BALB/c mouse bladder implanted with mouse 4T1 cells assessed per gram of tissue at 0.18 mg/kg, ip after 24 hrs by HPLC-based fluorescence analysis. It counts as ADME, organism-based. Particulars: in vivo. In short, it runs like this: (§1)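 Female BALB/c mice bearing 4T1 thigh tumours received an i.p. dose in ethanol/PEG400/H2O (2/3/5) with 0.1% DMSO, or in saline, and were kept dark until killed. Tissues were weighed (100 mg), homogenised in CH3OH/DMSO/H2O (32/8/1) and centrifuged twice at 2300×g at 4°C. Supernatants were analysed by HPLC with fluorescence detection (λex 404/λem 654 nm or λex 400/λem 666 nm). n = 3 per time point.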

A short description of data set [2]: Drug uptake in BALB/c mouse small intestine implanted with mouse 4T1 cells assessed per gram of tissue at 0.18 mg/kg, ip after 6 hrs by HPLC-based fluorescence analysis. The class given is ADME, organism-based. The settings on record: in vivo. The method in brief:
(§2)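 Female BALB/c mice with 4T1 cells (1 × 10^6 in HBSS) implanted in left rear thigh; single i.p. dose, 7 in ethanol/PEG400/H2O (2/3/5) with 0.1% DMSO, mono-L-aspartyl chlorin e6 in saline; kept dark until sacrifice. Tissues washed, frozen, homogenized in CH3OH/DMSO/H2O (32/8/1), centrifuged 2300×g; supernatant analysed by HPLC with fluorescence detection; three animals per time point.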

Data set [3] in a line: Photocytotoxicity against mouse B16-F1 cells assessed as cell survival preincubated for 24 hrs followed by irradiation at 16 J/cm2 measured at 24 hrs by WST-8 assay. The class given is functional, cell-based. Particulars: B16-F1, light or radiation study. The method in brief: (§3)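 Cells (5 × 10^3/well) in DMEM with 10% FCS, 24 h at 37°C, 5% CO2; photosensitizer 1–50000 nM (1% DMSO final) for 24 h, washed, fresh medium. Irradiated with 100-W halogen lamp through λ>500 nm or λ>600 nm cutoff filter to 16 J·cm−2; WST-8 absorbance at 450 nm 24 h later, survival normalized to no-drug wells.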

For data set [4], the system named is 4T1. In words: Antiangiogenic activity against mouse 4T1 cells implanted in BALB/c mouse at 0.045 mg/kg, ip administered for 48 hrs followed by irradiation at 48 J/cm2 measured after 6 days by hematoxylin/eosin-staining based microscopic analysis. It counts as functional, organism-based. The method in brief: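 4T1 cells (1 × 10^6 in HBSS) were implanted in the left rear thigh of female BALB/c mice. At 48 h after i.p. dosing at 31.25 nmol·kg−1 in ethanol/PEG400/H2O (2/3/5) with 0.1% DMSO, the tumour was irradiated with a 100-W halogen lamp (λ > 500 nm, 48 J·cm−2). Skin with tumour was taken 6 days later, fixed in 4% paraformaldehyde, paraffin-embedded, cut into 7-µm sections, H&E-stained and examined by light microscopy.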

Data set [5] has as its system 4T1. Kind of data set: Antitumor activity against mouse 4T1 cells implanted in BALB/c mouse at 0.18 mg/kg, ip assessed as tumor growth inhibition administered for 48 hrs followed by irradiation at 40 mW/cm2 for 20.1 mins measured after 5 days by Vernier calipers. The class given is functional, organism-based. The method in brief: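 Female BALB/c mice carried 4T1 thigh tumours (1 × 10^6 cells) of 50–60 mm3. They were dosed i.p. at 250–31.25 nmol·kg−1 in ethanol/PEG400/H2O (2/3/5) containing 0.1% DMSO and kept dark. At 48 h the tumour was irradiated with a 100-W halogen lamp at 40 mW·cm−2 for 20.1 min. Tumour size was measured daily by caliper as length × width²/2 and normalised to day 0.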

The test system of data set [6] is Kidney. Kind of data set: Drug uptake in BALB/c mouse kidney implanted with mouse 4T1 cells assessed per gram of tissue at 0.18 mg/kg, ip after 6 hrs by HPLC-based fluorescence analysis. Particulars: in vivo. The class given is ADME, organism-based. In short, it runs like this: as §1
The test system of data set [7] is Heart. Kind of data set: Drug uptake in BALB/c mouse heart implanted with mouse 4T1 cells assessed per gram of tissue at 0.18 mg/kg, ip after 72 hrs by HPLC-based fluorescence analysis. The class given is ADME, organism-based. Particulars: in vivo. The method in brief: as §1
Data set [8] has as its system Heart. In words: Drug uptake in BALB/c mouse heart implanted with mouse 4T1 cells assessed per gram of tissue at 0.18 mg/kg, ip after 48 hrs by HPLC-based fluorescence analysis. It counts as ADME, organism-based. The settings on record: in vivo. In short, it runs like this: as §1
In data set [9] the test system is Kidney. Kind of data set: Drug uptake in BALB/c mouse kidney implanted with mouse 4T1 cells assessed per gram of tissue at 0.18 mg/kg, ip after 48 hrs by HPLC-based fluorescence analysis. The class given is ADME, organism-based. Particulars: in vivo. In short, it runs like this: as §1
Data set [10] concerns Liver. In words: Drug uptake in BALB/c mouse liver implanted with mouse 4T1 cells assessed per gram of tissue at 0.18 mg/kg, ip after 6 hrs by HPLC-based fluorescence analysis. Particulars: in vivo. It counts as ADME, organism-based. In short, it runs like this: as §1
Data set [11] can be described thus: Drug uptake in BALB/c mouse small intestine implanted with mouse 4T1 cells assessed per gram of tissue at 0.18 mg/kg, ip after 24 hrs by HPLC-based fluorescence analysis. The class given is ADME, organism-based. The settings on record: in vivo. In short, it runs like this: as §2
In data set [12] the test system is Lung. In words: Drug uptake in BALB/c mouse lung implanted with mouse 4T1 cells assessed per gram of tissue at 0.18 mg/kg, ip after 12 hrs by HPLC-based fluorescence analysis. It counts as ADME, organism-based. The settings on record: in vivo. The method in brief:
as §1

Data set [13] concerns Heart. Kind of data set: Drug uptake in BALB/c mouse heart implanted with mouse 4T1 cells assessed per gram of tissue at 0.18 mg/kg, ip after 24 hrs by HPLC-based fluorescence analysis. The class given is ADME, organism-based. The settings on record: in vivo. In short, it runs like this:
as §1

In data set [14] the test system is U-251. In words: Photocytotoxicity against human U251 cells assessed as cell survival preincubated for 24 hrs followed by irradiation at 16 J/cm2 measured at 24 hrs by WST-8 assay. It counts as functional, cell-based. Particulars: U-251, light or radiation study. In short, it runs like this:
as §3
For orientation: Formazan colour is commonly taken as a measure of viable cells.

Data set [15] is described as follows: Drug uptake in BALB/c mouse large intestine implanted with mouse 4T1 cells assessed per gram of tissue at 0.18 mg/kg, ip after 6 hrs by HPLC-based fluorescence analysis. The class given is ADME, organism-based. Particulars: in vivo. In short, it runs like this: as §1
The nature of data set [16]: Ratio of drug level in tumor to skin in BALB/c mouse implanted with mouse 4T1 cells ip after 24 hrs. Particulars: in vivo.
For data set [17], the system named is Stomach. Kind of data set: Drug uptake in BALB/c mouse stomach implanted with mouse 4T1 cells assessed per gram of tissue at 0.18 mg/kg, ip after 24 hrs by HPLC-based fluorescence analysis. The class given is ADME, organism-based. Particulars: in vivo. The method in brief: as §2
For data set [18], the system named is Stomach. Kind of data set: Drug uptake in BALB/c mouse stomach implanted with mouse 4T1 cells assessed per gram of tissue at 0.18 mg/kg, ip after 48 hrs by HPLC-based fluorescence analysis. The settings on record: in vivo. The class given is ADME, organism-based. In short, it runs like this:
as §2

Data set [19] relates to T98G. In words: Photocytotoxicity against human T98G cells assessed as cell survival preincubated for 24 hrs followed by irradiation at 16 J/cm2 measured at 24 hrs by WST-8 assay. The settings on record: light or radiation study. It counts as functional, cell-based. In short, it runs like this:
as §3

The subject of data set [20] is HeLa. In words: Dark cytotoxicity against human HeLa cells at 0.5 uM assessed as cell survival preincubated for 24 hrs measured by WST-8 assay in absence of photoirradiation. The class given is cell-based. The method in brief:
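HeLa cells were seeded at 5 × 10^3 per well in DMEM with 10% FCS and grown for 24 h at 37°C. They were then exposed for 24 h to 0.5 µM photosensitizer (1% DMSO final), washed, and not irradiated. Viability was read 24 h later by WST-8 absorbance at 450 nm and expressed as percent of untreated wells.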

For data set [21], the system named is Liver. Kind of data set: Drug uptake in BALB/c mouse liver implanted with mouse 4T1 cells assessed per gram of tissue at 0.18 mg/kg, ip after 12 hrs by HPLC-based fluorescence analysis. The class given is ADME, organism-based. The settings on record: in vivo. The method in brief: as §1
A short description of data set [22]: Drug uptake in BALB/c mouse large intestine implanted with mouse 4T1 cells assessed per gram of tissue at 0.18 mg/kg, ip after 72 hrs by HPLC-based fluorescence analysis. The settings on record: in vivo. The class given is ADME, organism-based. In short, it runs like this:
as §1

Active and inactive are the calls of the source.

In the case of `CN1CC2C3=N/C(=C(/c4c(F)c(F)c(S[C@@H]5O[C@H](CO)[C@@H](O)[C@H](O)[C@H]5O)c(F)c4F)C4=N/C(=C(/c5c(F)c(F)c(F)c(F)c5F)c5ccc([nH]5)/C(c5c(F)c(F)c(S[C@@H]6O[C@H](CO)[C@@H](O)[C@H](O)[C@H]6O)c(F)c5F)=C5/C=CC(=N5)C3c3c(F)c(F)c(F)c(F)c3F)C=C4)C2C1` (some centres not stated), the Drug uptake in data set [1] came to 77 ng; in data set [2] it was 90 ng; in data set [6] it was 38 ng; in [7], 3.3 ng; in [8], 2.1 ng/g; in data set [9], 5 ng. Besides, the Drug uptake in data set [10] came to 109 ng/g; in data set [11], 39 ng/g; in data set [12], 30 ng; in data set [13], 6.1 ng/g; in [15] it was 80 ng; in data set [17] it was 31 ng/g. Further, the Drug uptake was 6 ng in data set [18], 60 ng/g in data set [21] and 7 ng/g in data set [22]. In addition, the half-maximal effective concentration (EC50) in data set [3], in [14] and in [19] was 500 pM each time. For the same compound, the result in data set [4] and in data set [5] was Active. For the same compound, the Ratio in data set [16] is reported as 60. Also, the Activity entry in data set [20] is recorded as “Non-toxic”.

For orientation: EC50 means the concentration needed to bring the measured effect to its halfway point.
